Measured values taken from paper PMC4160413 (Cancer cell, 2014).
Where two headings read alike, the source gives them in different places.

What was measured:
Aurora A = molecular target: T1, Aurora A (Homo sapiens, UniProt O14965, T287D); test: In vitro kinase assay with purified Aurora A protein; format: biochemical; conditions: structure-activity comparison
T1 sequence (O14965 123-390 T287D): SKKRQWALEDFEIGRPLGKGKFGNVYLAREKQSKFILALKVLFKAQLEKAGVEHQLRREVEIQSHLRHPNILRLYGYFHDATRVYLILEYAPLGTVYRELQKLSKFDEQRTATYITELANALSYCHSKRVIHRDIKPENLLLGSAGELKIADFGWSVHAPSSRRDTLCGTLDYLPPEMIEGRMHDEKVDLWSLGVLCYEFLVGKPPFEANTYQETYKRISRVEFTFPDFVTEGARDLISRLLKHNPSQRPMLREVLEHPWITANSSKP

MYCN [1] = test: Immunoblot of MYCN protein in SK-N-BE; format: cell-based; conditions: SK-N-BE(2) cells, 1 μM, 24 hr
MYCN-Aurora A complex = molecular target: T2, MYCN-Aurora A complex (Homo sapiens, UniProt O14965); test: MYCN immunoprecipitation; format: cell-based; conditions: for dissociation of the MYCN-Aurora A complex: IMR32 cells, 2 hr drug, MG-132 4 hr
T2 sequence (O14965 1-403): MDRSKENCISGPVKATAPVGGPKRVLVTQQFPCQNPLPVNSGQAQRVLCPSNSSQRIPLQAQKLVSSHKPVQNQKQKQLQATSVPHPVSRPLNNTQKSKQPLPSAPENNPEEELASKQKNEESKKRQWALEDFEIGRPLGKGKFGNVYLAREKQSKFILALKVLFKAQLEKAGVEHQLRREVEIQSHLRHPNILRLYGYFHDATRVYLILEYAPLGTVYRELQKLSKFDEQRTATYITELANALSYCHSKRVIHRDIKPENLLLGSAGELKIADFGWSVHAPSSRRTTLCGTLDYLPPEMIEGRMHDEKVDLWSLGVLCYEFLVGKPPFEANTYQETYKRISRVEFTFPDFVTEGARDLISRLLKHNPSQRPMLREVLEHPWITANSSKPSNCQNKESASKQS

[2] = system: MYCN-expressing SHH-subtype medulloblastoma allograft; test: SHH-subtype medulloblastoma subcutaneous allograft; format: in vivo, mice; conditions: 25 mg/kg twice per week
Method in brief: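 Homozygous nu/nu mice carried flank subcutaneous allografts of SHH-subtype MYCN-expressing medulloblastoma (10⁶ cells per mouse). Dosing began at 25 mm³ tumor volume (~14 days): vehicle (5% DMSO in PEG300; n=6) or 25 mg/kg (formulated at 7.5 mg/ml; n=4), intraperitoneally twice weekly for up to three weeks. Endpoint was 2.0 cm maximum tumor length. Tumor burden compared by two-tailed t-test, survival by log-rank test.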

[3] = system: panel 169 distinct tumor-derived cell lines; test: Screen of 169 tumor-derived cell lines; format: cell-based; conditions: for susceptibility of MYCN-amplified versus non-amplified cell lines: 93 lines with MYCN copy number
MYCN [4] = test: Immunoblot of MYCN in SHEP cells expressing MYCN WT or T58A/S62A; format: cell-based; conditions: 24 hr; for wild-type MYCN protein level: SHEP MYCN WT
[5] = system: Kelly MYCN-amplified neuroblastoma cells; test: CyQUANT viability assay, 72 hr, Kelly; format: cell-based; conditions: read-out: cellular EC50 at 72 hr
[6] = system: GFP- and MYCN-transduced SH-EP neuroblastoma cells; test: Viability of SHEP cells transduced with MYCN or GFP, 72 hr; format: cell-based; conditions: MYCN- vs GFP-transduced SH-EP
SK-N-BE(2) cells = test: Cell cycle by flow cytometry; format: cell-based
Method in brief: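 SK-N-BE(2) cells in RPMI with 10% FBS, exposed to test compound for the stated time. EdU pulse before harvest: 2 hours per methods, 1 hr in the 6 hr, 1 μM experiment. Detection used the Click-iT EdU flow kit plus propidium iodide staining, read on a FACSCalibur. Gating was done in Cytobank.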

[7] = system: MYCN-amplified SMS-KCN xenografts; test: MYCN-amplified SMS-KCN neuroblastoma xenograft; format: in vivo, mice; conditions: 60 mg/kg for 2 days
Method in brief: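 NOD scid gamma mice received 10⁶ SMS-KCN cells in growth media with 50% Geltrex, implanted into the renal capsule. Tumors were palpable at 21 days post implantation. Mice were then dosed at 60 mg/kg for two days, and tumors were harvested and flash frozen. MYCN protein was measured by immunoblot and compared by two-tailed Student's t-test (mean ± SEM).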

[8] = Pharmacokinetic study in mice; format: in vivo
Method in brief: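 Test compound formulated at 20 mg/ml in 7.5% DMSO / 92.5% PEG300 and given to mice. Compound levels determined by LC-MS/MS.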

[9] = system: SK-N-BE(2) MYCN-amplified neuroblastoma cells; test: CyQUANT viability assay, 72 hr, SK-N-BE; format: cell-based; conditions: read-out: cellular EC50 at 72 hr
[10] = same dose (20 mg/kg); ref Carol et al., 2011; cited from earlier work
MYCN and p-Histone H3 = test: Immunoblot screen of MYCN and p-H3 in Kelly cells; format: cell-based; conditions: 1 μM, 24 hr
Method in brief: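 Kelly cells in RPMI with 10% FBS, given one of 32 compounds at 1 μM for 24 hr. Lysis in Cell Signaling buffer with 1% SDS, then sonication and boiling in LDS sample buffer. Immunoblots probed for MYCN, Histone H3, P-Histone H3 (S10), Aurora A and GAPDH. Bands quantified by densitometry and expressed as percent of untreated control.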

[11] = CD532 1 μM 4 hr, MLN8237 0.1 μM 4 hr, JQ1 2 μM 24 hr

| Structure (SMILES) | cell-free potency against Aurora A relative to CD532 (Aurora A) | efficacy against MYCN (MYCN loss) relative to CD532 (MYCN [1]) | dissociation of the MYCN-Aurora A complex (MYCN-Aurora A complex) | susceptibility of MYCN-amplified versus non-amplified cell lines [3] | wild-type MYCN protein level (MYCN [4]) | cell cycle effect (SK-N-BE(2) cells; 1 μM, 4 or 6 hr) | cell cycle effect (SK-N-BE(2) cells; [11]) | Histone H3 phosphorylation (MYCN and p-Histone H3) | MYCN protein level (MYCN and p-Histone H3) | other results |
| --- | --- | --- | --- | --- | --- | --- | --- | --- | --- | --- |
| Cc1cc(Nc2cc(C3CCCC3)[nH]n2)nc(Nc2ccc(NC(=O)Nc3cccc(C(F)(F)F)c3)cc2)n1 [CD15] | maintained | maintained |  |  |  |  |  |  |  |  |
| O=C(Nc1ccccc1)Nc1ccc(Nc2nccc(Nc3cc(C4CCCC4)[nH]n3)n2)cc1 [CD25] | retained potency | less effective than CD532 |  |  |  |  |  |  |  |  |
| O=C(Nc1ccc(Nc2nccc(Nc3cc(C4CCCC4)[nH]n3)n2)cc1)Nc1cccc(C(F)(F)F)c1 [CD532] |  |  | dose-dependent and complete dissociation | significantly more susceptible | dose-dependently decreased | potent loss of S-phase entry | rapid and potent loss of S-phase |  |  | MYCN-MAX binding (MYCN-Aurora A complex; specificity control): did not affect; tolerability of dosing regimen [2]: without obvious short or long-term toxicity or weight loss; MYCN levels in tumors ([2]; intraperitoneal): substantially reduced MYCN levels; survival ([2]; intraperitoneal): extended survival; tumor burden ([2]; intraperitoneal): reduced tumor burden; EC50s in cell line panel ([3]; most cell lines): nanomolar range; MYCN T58A/S62A protein degradation (MYCN [4]; SHEP MYCN T58A/S62A): less effective; EC50 [5]: 147 nM; effect of MYCN transduction on sensitivity [6]: conferred sensitivity; MYCN protein level in xenograft tumors [7]: decreased levels of MYCN protein; serum half-life [8]: ~ 1.5 hr; AUC0-24 ([8]; 20 mg/kg): 27 µM·h; EC50 [9]: 223 nM |
| Cc1sc2c(c1C)C(c1ccc(Cl)cc1)=N[C@@H](CC(=O)OC(C)(C)C)c1nnc(C)n1-2 [JQ1, reference compound] |  |  |  | significantly more susceptible |  |  | downregulation of MYCN, blockade of S-phase entry, and accumulation of cells in G0/G1 |  |  |  |
| COc1cc(Nc2ncc3c(n2)-c2ccc(Cl)cc2C(c2c(F)cccc2OC)=NC3)ccc1C(=O)O [MLN8237] |  |  | only modestly disrupted |  |  | G2/M arrest | accumulation of cells in G2 and M phase | blocked Histone H3 phosphorylation | very modest effects | AUC0-24 [10]: 78.4 µM·h |
| Cc1cc(Nc2cc(N3CCN(C)CC3)nc(Sc3ccc(NC(=O)C4CC4)cc3)n2)[nH]n1 [VX-680] |  |  |  |  | little effect | G2/M arrest |  | blocked Histone H3 phosphorylation | very modest effects |  |
